In the RNAGym collection of RNA variant scans (doi:10.1002/anie.201605470):

B1: Osa-1-4 twister ribozyme (parent)
chain: CCGCCUAACACUGCCAAUGCCGGUCCCAAGCCCGGAUAAAAGUGGAGGGGGCGG

Variants of: B1
Assay: self-cleavage, relative activity (ratio to wild type); higher = more cleavage; co-transcriptional
How it was run: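 A DNA template for a 54-nucleotide Oryza sativa twister ribozyme was synthesised with 97 % wild-type base and 1 % of each other base at the 48 positions downstream of the cleavage site. It was transcribed in vitro for 2 h at 37 °C, allowing co-transcriptional self-cleavage, then reverse-transcribed with a template-switching oligonucleotide, PCR-amplified and deep-sequenced. Cleavage status was scored from reads with or without upstream sequence. Relative activity is fraction cleaved normalised to wild type.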

Going from CCGCCUAACACUGCGAAUGCCGGUCCCAAGCCCGGAUAAAAGUGGAGGCGGCGG [C15G G49C] to CCGCCUAACACUGCGAAUGCCGGUCCCAAGCCCGGAUAAAAGUGGAGGAGGCGG [C15G G49A], the self-cleavage rises from 0.05 to 0.07.

First: CCGCCUAACACUGCGAAUGCCGGUCCCAAGCCCGGAUAAAAGUGGAGGUGGCGG [C15G G49U]
Second: CCGCCUAACACUGCGAAUGCCGCUCCCAAGCCCGGAUAAAAGUGGAGGGGGCGG [C15G G23C]
The self-cleavage of the first is lower: 0.06 for the first, 0.07 for the second.

Compared with CCGCCUAACACUGCGAAUGCCGAUCCCAAGCCCGGAUAAAAGUGGAGGGGGCGG [C15G G23A], CCGCCUAACACUGCGAAUGCCGUUCCCAAGCCCGGAUAAAAGUGGAGGGGGCGG [C15G G23U] is lower in self-cleavage: 0.14 for the first, 0.04 for the second.

Compared with CCGCCUAACACUGCGAAUGCCGGUCCCAAGCCCUGAUAAAAGUGGAGGGGGCGG [C15G G34U], CCGCCUAACACUGCGAAUGCCGGUCCCAAGCCCCGAUAAAAGUGGAGGGGGCGG [C15G G34C] is higher in self-cleavage: 0.13 for the first, 0.18 for the second.

Compared with CCGCCUAACACUGCGAAUGCCGGUCCCAAGCCCAGAUAAAAGUGGAGGGGGCGG [C15G G34A], CCGCCUAACACUGCGAAUGCCGGUCCCAAGCCCGGAUAAAAGUGGAGGGAGCGG [C15G G50A] is higher in self-cleavage: 0.27 for the first, 0.3 for the second.

Going from CCGCCUAACACUGCGAAUGCCGGUCCCAAGCCCGGAUAAAAGUGGAGGGCGCGG [C15G G50C] to CCGCCUAACACUGCGAAUGCCGGUCCAAAGCCCGGAUAAAAGUGGAGGGGGCGG [C15G C27A], the self-cleavage falls from 0.14 to 0.08.

Going from CCGCCUAACACUGCGAAUGCCGGUCCUAAGCCCGGAUAAAAGUGGAGGGGGCGG [C15G C27U] to CCGCCUAACACUGCGAAUGCCGGUCCGAAGCCCGGAUAAAAGUGGAGGGGGCGG [C15G C27G], the self-cleavage rises from 0.08 to 0.1.

Compared with CCGCCUAACACUGCAAAUGCCGGUCCCAAGCCCGGAUAAAAGAGGAGGGGGCGG [C15A U43A], CCGCCUAACACUGCAAAUGCCGGUCCCAAGCCCGGAUAAAAGGGGAGGGGGCGG [C15A U43G] is lower in self-cleavage: 0.14 for the first, 0.11 for the second.

Compared with CCGCCUAACACUGCAAAUGCCGGUCCCAAGCCCGGAUAAAAGCGGAGGGGGCGG [C15A U43C], CCGCCUAACACUGCGAAUGCCGGUCCCAAGUCCGGAUAAAAGUGGAGGGGGCGG [C15G C31U] is lower in self-cleavage: 0.1 for the first, 0.09 for the second.

First: CCGCCUAACACUGCGAAUGCCGGUCCCAAGGCCGGAUAAAAGUGGAGGGGGCGG [C15G C31G]
Second: CCGCCUAACACUGCGAAUGCCGGUCCCAAGACCGGAUAAAAGUGGAGGGGGCGG [C15G C31A]
The self-cleavage of the first is higher: 0.12 for the first, 0.03 for the second.

Compared with CCGCCUAACACUGCGAAUGCCGGUCCCAAGCCCGGAUAAAAGUGGAGGGGGAGG [C15G C52A], CCGCCUAACACUGCGAAUGCCGGUCCCAAGCCCGGAUAAAAGUGGAGGGGGUGG [C15G C52U] is higher in self-cleavage: 0.21 for the first, 0.48 for the second.

Compared with CCGCCUAACACUGCGAAUGCCGGUCCCAAGCCCGGAUAAAAGUGGAGGGGGGGG [C15G C52G], CCGCCUAACACUGCAAAUGCCGGUCCCAAGCCCGGAUAAAAGUGGAGGGGCCGG [C15A G51C] is lower in self-cleavage: 0.31 for the first, 0.04 for the second.

First: CCGCCUAACACUGCAAAUGCCGGUCCCAAGCCCGGAUAAAAGUGGAGGGGUCGG [C15A G51U]
Second: CCGCCUAACACUGCAAAUGCCGGUCCCAAGCCCGGAUAAAAGUGGAGGGGACGG [C15A G51A]
The self-cleavage of the first is lower: 0.07 for the first, 0.1 for the second.

Going from CCGCCUAACACUGCAAAUGCCGGUCCCAAGCCCGGAUAAAAGUGGAGGGUGCGG [C15A G50U] to CCGCCUAACACUGCGAAUGCCGGUCCCAAGCCCGGAUAAAAGUGGAGGGGGCGG [C15G], the self-cleavage rises from 0.23 to 0.54.

Going from CCGCCUAAAACUGCGAAUGCCGGUCCCAAGCCCGGAUAAAAGUGGAGGGGGCGG [C15G C9A] to CCGCCUAAGACUGCGAAUGCCGGUCCCAAGCCCGGAUAAAAGUGGAGGGGGCGG [C15G C9G], the self-cleavage rises from 0.06 to 0.66.

Compared with CCGCCUAAUACUGCGAAUGCCGGUCCCAAGCCCGGAUAAAAGUGGAGGGGGCGG [C15G C9U], CCGCCUAACACUGCGAAUGCUGGUCCCAAGCCCGGAUAAAAGUGGAGGGGGCGG [C15G C21U] is higher in self-cleavage: 0.11 for the first, 0.42 for the second.

Compared with CCGCCUAACACUGCGAAUGCAGGUCCCAAGCCCGGAUAAAAGUGGAGGGGGCGG [C15G C21A], CCGCCUAACACUGCGAAUGCGGGUCCCAAGCCCGGAUAAAAGUGGAGGGGGCGG [C15G C21G] is lower in self-cleavage: 0.11 for the first, 0.05 for the second.

Going from CCGCCUAACACUGCGAAUGCCGGUCCCAAGCCCGGAUAAAAGUCGAGGGGGCGG [C15G G44C] to CCGCCUAACACUGCGAAUGCCGGUCCCAAGCCCGGAUAAAAGUUGAGGGGGCGG [C15G G44U], the self-cleavage falls from 0.19 to 0.17.

First: CCGCCUAACACUGCGAAUGCCGGUCCCAAGCCCGGAUAAAAGUAGAGGGGGCGG [C15G G44A]
Second: CCGCCUAACACUGCGAAUGCCGGUCCCAAUCCCGGAUAAAAGUGGAGGGGGCGG [C15G G30U]
The self-cleavage of the first is higher: 0.12 for the first, 0.06 for the second.

CCGCCUAACACUGCGAAUGCCGGUCCCAAACCCGGAUAAAAGUGGAGGGGGCGG [C15G G30A] and CCGCCUAACACUGCGAAUGCCGGUCCCAACCCCGGAUAAAAGUGGAGGGGGCGG [C15G G30C] are the same in self-cleavage: 0.03 for the first, 0.03 for the second.

CCGCCUAACACUGCGAAUGCCGGUCGCAAGCCCGGAUAAAAGUGGAGGGGGCGG [C15G C26G] and CCGCCUAACACUGCGAAUGCCGGUCUCAAGCCCGGAUAAAAGUGGAGGGGGCGG [C15G C26U] are the same in self-cleavage: 0.11 for the first, 0.11 for the second.

Compared with CCGCCUAACACUGCGAAUGCCGGUCACAAGCCCGGAUAAAAGUGGAGGGGGCGG [C15G C26A], CCGCCUAACACUCCGAAUGCCGGUCCCAAGCCCGGAUAAAAGUGGAGGGGGCGG [C15G G13C] is lower in self-cleavage: 0.04 for the first, 0.02 for the second.

First: CCGCCUAACACUUCGAAUGCCGGUCCCAAGCCCGGAUAAAAGUGGAGGGGGCGG [C15G G13U]
Second: CCGCCUAACACUACGAAUGCCGGUCCCAAGCCCGGAUAAAAGUGGAGGGGGCGG [C15G G13A]
The self-cleavage of the first is lower: 0.02 for the first, 0.05 for the second.

First: CCGCCUAACACUGCGAAUGCCGGUCCCAAGCCCGCAUAAAAGUGGAGGGGGCGG [C15G G35C]
Second: CCGCCUAACACUGCGAAUGCCGGUCCCAAGCCCGUAUAAAAGUGGAGGGGGCGG [C15G G35U]
The self-cleavage of the first is lower: 0.14 for the first, 0.3 for the second.

CCGCCUAACACUGCGAAUGCCGGUCCCAAGCCCGAAUAAAAGUGGAGGGGGCGG [C15G G35A] gave a self-cleavage of 0.38.
